Assay results published in ChEMBL document CHEMBL3632544, “Acyl dihydropyrazolo[1,5-a]pyrimidinones as metabotropic glutamate receptor 5 positive allosteric modulators” (Bioorg Med Chem Lett, 2015).

Assays:
[1] = target: T1, Metabotropic glutamate receptor 5 (Homo sapiens, UniProt P41594); assay: Positive allosteric modulation of human mGlu5 expressed in HEK293 cells assessed as calcium mobilization; assay type: functional, cell-based
Outline: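 Calcium mobilization read-out in HEK293 cells stably expressing human mGlu5; PAM EC50 and efficacy as % of maximal glutamate response. Mean±SEM of three or more independent determinations, each in triplicate.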
Target sequence in this assay (P41594 whole entry): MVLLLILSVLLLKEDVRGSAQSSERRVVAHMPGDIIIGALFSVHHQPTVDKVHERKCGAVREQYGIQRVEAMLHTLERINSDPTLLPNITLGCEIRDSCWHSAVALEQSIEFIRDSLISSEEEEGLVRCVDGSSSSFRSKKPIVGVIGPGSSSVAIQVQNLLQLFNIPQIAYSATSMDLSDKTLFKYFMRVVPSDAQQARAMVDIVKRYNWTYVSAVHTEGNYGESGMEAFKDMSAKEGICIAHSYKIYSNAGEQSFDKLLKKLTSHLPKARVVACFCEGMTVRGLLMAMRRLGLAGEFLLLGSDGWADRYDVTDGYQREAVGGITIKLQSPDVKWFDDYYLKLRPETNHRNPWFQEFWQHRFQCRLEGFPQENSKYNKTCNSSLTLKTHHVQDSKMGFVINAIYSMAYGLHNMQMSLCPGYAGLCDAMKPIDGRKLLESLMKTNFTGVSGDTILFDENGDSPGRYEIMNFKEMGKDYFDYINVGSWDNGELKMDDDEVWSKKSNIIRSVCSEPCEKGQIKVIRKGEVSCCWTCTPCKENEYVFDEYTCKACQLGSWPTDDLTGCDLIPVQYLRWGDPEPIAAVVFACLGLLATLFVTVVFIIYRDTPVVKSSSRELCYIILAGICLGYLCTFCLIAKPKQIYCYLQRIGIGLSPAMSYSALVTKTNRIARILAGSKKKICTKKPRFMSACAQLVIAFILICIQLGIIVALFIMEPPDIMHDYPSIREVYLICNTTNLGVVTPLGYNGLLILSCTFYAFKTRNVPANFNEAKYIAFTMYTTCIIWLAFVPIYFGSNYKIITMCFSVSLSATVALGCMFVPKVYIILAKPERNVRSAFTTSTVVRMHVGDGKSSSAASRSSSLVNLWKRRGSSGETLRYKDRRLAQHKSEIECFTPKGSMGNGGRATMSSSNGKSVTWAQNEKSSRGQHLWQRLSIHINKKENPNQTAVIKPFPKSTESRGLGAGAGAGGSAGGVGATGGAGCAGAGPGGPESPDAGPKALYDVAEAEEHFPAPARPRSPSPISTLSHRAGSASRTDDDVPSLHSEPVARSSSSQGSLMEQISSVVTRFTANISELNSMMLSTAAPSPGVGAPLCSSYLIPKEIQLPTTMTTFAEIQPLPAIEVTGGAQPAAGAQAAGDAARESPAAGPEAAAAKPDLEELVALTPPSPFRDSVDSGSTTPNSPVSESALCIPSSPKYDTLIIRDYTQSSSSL

[2] = target: T1, Metabotropic glutamate receptor 5; assay: Positive allosteric modulation of human mGlu5 expressed in HEK293 cells assessed as calcium mobilization relative to glutamate; assay type: functional, cell-based
Outline: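 Calcium mobilization in HEK293 cells expressing human mGlu5, reported as EC50 and % Glu Max. Mean±SEM of three or more independent determinations, each run in triplicate.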
Target sequence in this assay (P41594 21-1212 limits assumed): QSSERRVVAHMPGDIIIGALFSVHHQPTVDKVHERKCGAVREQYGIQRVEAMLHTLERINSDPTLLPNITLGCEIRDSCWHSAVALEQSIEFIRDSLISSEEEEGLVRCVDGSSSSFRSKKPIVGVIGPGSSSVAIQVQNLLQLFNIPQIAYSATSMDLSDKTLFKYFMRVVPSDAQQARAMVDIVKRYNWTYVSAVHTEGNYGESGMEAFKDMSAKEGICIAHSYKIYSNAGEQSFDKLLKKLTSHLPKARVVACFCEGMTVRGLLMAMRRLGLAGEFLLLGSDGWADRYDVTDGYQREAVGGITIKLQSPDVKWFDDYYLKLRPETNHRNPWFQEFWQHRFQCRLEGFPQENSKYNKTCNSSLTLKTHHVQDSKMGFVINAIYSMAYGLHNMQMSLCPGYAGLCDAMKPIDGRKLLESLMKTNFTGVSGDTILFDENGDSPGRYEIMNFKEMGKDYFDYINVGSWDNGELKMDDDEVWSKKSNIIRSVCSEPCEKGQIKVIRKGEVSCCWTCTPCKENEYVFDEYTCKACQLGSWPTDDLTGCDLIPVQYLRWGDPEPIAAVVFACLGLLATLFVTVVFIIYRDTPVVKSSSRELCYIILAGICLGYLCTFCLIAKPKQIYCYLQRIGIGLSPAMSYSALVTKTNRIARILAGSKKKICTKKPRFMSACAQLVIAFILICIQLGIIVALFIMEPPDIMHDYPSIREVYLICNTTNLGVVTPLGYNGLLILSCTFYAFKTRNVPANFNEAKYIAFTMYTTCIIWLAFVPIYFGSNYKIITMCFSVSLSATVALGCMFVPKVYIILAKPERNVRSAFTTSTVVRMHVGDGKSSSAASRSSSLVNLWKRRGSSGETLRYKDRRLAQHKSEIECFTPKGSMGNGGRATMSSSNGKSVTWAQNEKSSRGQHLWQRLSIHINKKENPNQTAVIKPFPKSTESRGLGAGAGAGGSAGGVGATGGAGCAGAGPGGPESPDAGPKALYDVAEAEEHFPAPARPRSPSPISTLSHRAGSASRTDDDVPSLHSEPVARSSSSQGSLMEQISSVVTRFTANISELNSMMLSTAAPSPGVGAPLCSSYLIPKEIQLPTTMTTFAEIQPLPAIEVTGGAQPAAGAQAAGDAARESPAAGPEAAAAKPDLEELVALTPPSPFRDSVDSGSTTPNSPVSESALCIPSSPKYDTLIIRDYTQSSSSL

[3] = test system: Plasma; assay: Fraction unbound in human plasma; assay type: ADME, cell-free
Outline: (§1)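 Plasma protein binding measured in human and rat plasma; readout is fraction unbound.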

[4] = test system: Plasma; assay: Fraction unbound in rat plasma; assay type: ADME, cell-free; outline: as §1
[5] = test system: Plasma; assay: Stability in rat plasma after 4 hrs; assay type: ADME, cell-free
Outline: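 Compound incubated in rat plasma at 37 °C for 4 h; stability assessed.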

[6] = Plasma clearance in Sprague-Dawley rat at 0.2 mg/kg, iv; assay type: ADME, organism-based
[7] = Stability in simulated gastric fluid for 1 hr; assay type: physicochemical; details: simulated gi fluid
Outline: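 Incubation in simulated gastric fluid at 37 °C for 1 h; decomposition of the external amide assessed.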

[8] = Stability in beta cyclodextrin at pH 6 upto 5 days; assay type: physicochemical; details: buffer, pH 6, 120 h
Outline: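 Stability of the compound formulated at 4 mg/mL in 20% β-cyclodextrin vehicle, pH 6, monitored for up to five days; percent decomposition of the amide determined.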

Structure (SMILES): CC(=O)N1c2cc(COc3ccccc3)nn2CCC1C (stereo not drawn)
- EC50 ([1]; read-out: EC50): 794 nM
- %max [2]: 67%

Structure (SMILES): CC(=O)N1CCCn2nc(CN(C)c3ccccc3)cc21
- EC50 ([1]; read-out: EC50): 700 nM
- %max [2]: 74%
- Fu [3]: 0.46
- Fu [4]: 0.35

Structure (SMILES): CC(=O)N1CCCn2nc(COc3ccc(F)cc3)cc21
- EC50 ([1]; read-out: EC50): > 10000 nM
- %max [2]: 56%

Structure (SMILES): CC(=O)N1CCCn2nc(CN3CCCc4ccccc43)cc21
- EC50 ([1]; read-out: EC50): > 10000 nM
- %max [2]: 48%

Structure (SMILES): O=C(c1ccc(F)cc1)N1CCCn2nc(COc3ccccc3)cc21
- EC50 ([1]; read-out: EC50): 596 nM
- %max [2]: 63%

Structure (SMILES): CC(=O)N1CCCn2nc(CS(=O)(=O)c3ccccc3)cc21
- EC50 ([1]; hek293): Not Active
- EC50 ([1]; read-out: pEC50 (converted)): > 31600 nM
- %max [2]: < 15%

Structure (SMILES): O=C(c1ccco1)N1CCCn2nc(COc3ccccc3)cc21
- EC50 ([1]; hek293): Not Active
- EC50 ([1]; read-out: pEC50 (converted)): > 31600 nM
- %max [2]: < 15%

Structure (SMILES): CC(=O)N1CCCc2nc(COc3ccccc3)oc21
- EC50 ([1]; read-out: EC50): 1340 nM
- Stability [5]: Unstable

Structure (SMILES): CC(=O)N1CCCn2nc(CSc3ccccc3)cc21
- EC50 ([1]; read-out: EC50): 3900 nM
- %max [2]: 39%

Structure (SMILES): CC(=O)N1CCCn2nc(COc3cccnc3)cc21
- EC50 ([1]; hek293): Not Active
- EC50 ([1]; read-out: pEC50 (converted)): > 31600 nM
- %max [2]: < 15%

Structure (SMILES): CC(=O)N1CCCn2nc(CN3CCc4ccccc43)cc21
- EC50 ([1]; hek293): Not Active
- EC50 ([1]; read-out: pEC50 (converted)): > 31600 nM
- %max [2]: < 15%

Structure (SMILES): CC(=O)N1CCCn2nc(COc3ccccc3F)cc21
- EC50 ([1]; read-out: EC50): 2370 nM
- %max [2]: 60%
- Fu [3]: 0.17
- Fu [4]: 0.24
- clearance [6]: 103 mL/min/kg
- Stability [5]: Stable
- Stability [7]: Stable
- Stability [8]: Stable

Structure (SMILES): O=C(c1ccc(Cl)cc1)N1CCCn2nc(COc3ccccc3)cc21
- EC50 ([1]; read-out: EC50): 390 nM
- %max [2]: 68%

Structure (SMILES): O=C(c1ccncc1)N1CCCn2nc(COc3ccccc3)cc21
- EC50 ([1]; read-out: EC50): > 10000 nM
- %max [2]: 51%

Structure (SMILES): CC(=O)N1CCCn2nc(CNc3ccccc3)cc21
- EC50 ([1]; read-out: EC50): > 10000 nM
- %max [2]: 20%

Structure (SMILES): CC(=O)N1CCCn2nc(C[S+]([O-])c3ccccc3)cc21 (stereo not drawn)
- EC50 ([1]; hek293): Not Active
- EC50 ([1]; read-out: pEC50 (converted)): > 31600 nM
- %max [2]: < 15%

Structure (SMILES): CC(=O)N1CCCn2nc(CN3CCOc4ccccc43)cc21
- EC50 ([1]; read-out: EC50): 725 nM
- %max [2]: 67%
- Fu [3]: 0.35
- Fu [4]: 0.43

Structure (SMILES): O=C(c1nccs1)N1CCCn2nc(COc3ccccc3)cc21
- EC50 ([1]; read-out: EC50): 257 nM
- %max [2]: 24%

Structure (SMILES): CC(=O)N1CCCn2cc(COc3ccccc3)nc21
- EC50 ([1]; hek293): Not Active

Structure (SMILES): O=C(c1ccccn1)N1CCCn2nc(COc3ccccc3)cc21
- EC50 ([1]; read-out: EC50): > 10000 nM
- %max [2]: 44%

Structure (SMILES): CC(=O)N1CCCn2nc(COc3cccc(F)c3)cc21
- EC50 ([1]; read-out: EC50): 266 nM
- EC50 ([1]; read-out: pEC50 (converted)): 240 nM
- %max [2]: 58%

Structure (SMILES): CC(=O)N1c2cc(COc3ccccc3)nn2CCC1c1ccccc1 (stereo not drawn)
- EC50 ([1]; read-out: EC50): 5370 nM
- %max [2]: 38%

Structure (SMILES): CC(=O)N1CCCn2nc(COc3ccncc3)cc21
- EC50 ([1]; hek293): Not Active
- EC50 ([1]; read-out: pEC50 (converted)): > 31600 nM
- %max [2]: < 15%

Structure (SMILES): CC(=O)N1CCCn2nc(COc3cc(F)cc(F)c3)cc21
- EC50 ([1]; read-out: EC50): 1270 nM
- %max [2]: 63%

Structure (SMILES): O=C(c1ccno1)N1CCCn2nc(COc3ccccc3)cc21
- EC50 ([1]; read-out: EC50): 2780 nM
- %max [2]: 22%

Structure (SMILES): CC(=O)N1CCCc2nc(COc3ccccc3)sc21
- EC50 ([1]; read-out: EC50): 888 nM

Structure (SMILES): O=C(c1cccc(F)c1)N1CCCn2nc(COc3ccccc3)cc21
- EC50 ([1]; read-out: EC50): 591 nM
- %max [2]: 61%

Structure (SMILES): CC(C)(C)C(=O)N1CCCn2nc(COc3ccccc3)cc21
- EC50 ([1]; read-out: EC50): 882 nM
- %max [2]: 64%

Structure (SMILES): CC(C)C(=O)N1CCCn2nc(COc3ccccc3)cc21
- EC50 ([1]; read-out: EC50): 1710 nM
- %max [2]: 59%

Structure (SMILES): CC(=O)N1CCCn2nc(COc3ccccc3)nc21
- EC50 ([1]; read-out: EC50): 3400 nM

Structure (SMILES): O=C(C1CC1)N1CCCn2nc(COc3ccccc3)cc21
- EC50 ([1]; read-out: EC50): 559 nM
- EC50 ([1]; read-out: pEC50 (converted)): 525 nM
- %max [2]: 61%

Structure (SMILES): O=C(c1ccccc1)N1CCCn2nc(COc3ccccc3)cc21
- EC50 ([1]; read-out: EC50): 610 nM
- %max [2]: 63%

Structure (SMILES): CC(=O)N1CCCn2nc(CN(C)C3C4CC3C4)cc21 (stereo not drawn)
- EC50 ([1]; hek293): Not Active
- EC50 ([1]; read-out: pEC50 (converted)): > 31600 nM
- %max [2]: < 15%

Structure (SMILES): CC(=O)N1CCCn2nc(COc3cc(F)cc(C#N)c3)cc21
- EC50 ([1]; read-out: EC50): > 10000 nM
- %max [2]: 39%

Structure (SMILES): O=C(C1CCC1)N1CCCn2nc(COc3ccccc3)cc21
- EC50 ([1]; read-out: EC50): 1220 nM
- %max [2]: 41%

Structure (SMILES): O=C(C1CCCC1)N1CCCn2nc(COc3ccccc3)cc21
- EC50 ([1]; read-out: EC50): 1750 nM
- %max [2]: 41%

Structure (SMILES): CCC(=O)N1CCCn2nc(COc3ccccc3)cc21
- EC50 ([1]; read-out: EC50): 332 nM
- %max [2]: 48%

Structure (SMILES): O=C(c1ccccc1F)N1CCCn2nc(COc3ccccc3)cc21
- EC50 ([1]; read-out: EC50): 1130 nM
- %max [2]: 62%

Structure (SMILES): O=C(Cc1ccccc1)N1CCCn2nc(COc3ccccc3)cc21
- EC50 ([1]; read-out: EC50): 378 nM
- EC50 ([1]; read-out: pEC50 (converted)): 372 nM
- %max [2]: 72%

Structure (SMILES): CC(=O)N1CCCc2nc(COc3ccccc3)cn21
- EC50 ([1]; read-out: EC50): 780 nM
- Stability [5]: Unstable

Structure (SMILES): CC(=O)N1CCCn2nc(COc3ccccc3)c(F)c21
- EC50 ([1]; read-out: EC50): 3240 nM
